Assay results published in ChEMBL document CHEMBL3352339, “Implications of N-capped urea/thiourea and C-capped 3-(1-piperazinyl)-1,2-benzisothiazole with bridging Gly-Val/Phe-Gly-Val-Pro as therapeutic targets” (Eur J Med Chem, 2014).
Converted amounts (≈) assume the structure as drawn. Starred links: 1 amine or outer side, 2 acyl side, 3 side chain; linkers in the order of their positions; H or OH if unused. Residues, ends and D or L forms follow the SMILES beside them. *: point of attachment. Thiocarbamoyl(4-MeOPh) = COc1ccc(NC(=S)*)cc1; Thiocarbamoyl(N-2-FPh) = Fc1ccccc1NC(=S)*; NH(4-MeO-phenyl) = COc1ccc(N*)cc1; X1 = c1ccc2c(N3CCN(*)CC3)nsc2c1; NH(2-F-phenyl) = Fc1ccccc1N*; CO = O=C([*:1])[*:2]; X6 = Fc1cccc(N*)c1; X3 = COc1ccccc1N*

Columns and labels:
Escherichia coli [1] = test: Antibacterial activity against Escherichia coli at 50 ug/mL incubated for 24 hrs by agar well diffusion method; type: functional; conditions: read-out: IZ
Summary of the method: (§1)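 Agar well diffusion against the bacterial isolate, with streptomycin as the reference drug. Read-out is the average diameter (mm) of the growth-inhibition zone around the well.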

[2] = Inhibition of sheep stomach parietal cells gastric H+/K+-ATPase activity assessed as reduction in inorganic phosphorus production by Fiske Subbarow's method; type: tissue-based, Ovis aries; conditions: read-out: IC50
Summary of the method: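 Inhibition of purified H+/K+-ATPase, with omeprazole as the reference. IC50 is the mean of triplicate runs.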

Fusarium verticillioides [3] = test: Antifungal activity against Fusarium moniliforme at 50 ug/mL incubated for 3 days by agar well diffusion method; type: functional; conditions: 72 h, read-out: IZ
Summary of the method: (§2)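 Fungal growth inhibition measured by agar well diffusion, with bavistin as the reference. Records the mean inhibition-zone diameter (mm) around each well.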

Aspergillus flavus [4] = test: Antifungal activity against Aspergillus flavus at 50 ug/mL incubated for 3 days by agar well diffusion method; type: functional; conditions: 72 h, read-out: IZ; summary of the method: as §2
Aspergillus niger [5] = test: Antifungal activity against Aspergillus niger at 50 ug/mL incubated for 3 days by agar well diffusion method; type: functional; conditions: 72 h, read-out: IZ; summary of the method: as §2
Xanthomonas oryzae [6] = test: Antibacterial activity against Xanthomonas oryzae at 50 ug/mL incubated for 24 hrs by agar well diffusion method; type: functional; conditions: read-out: IZ
Fusarium verticillioides [7] = test: Antifungal activity against Fusarium moniliforme incubated for 48 to 72 hrs by agar microdilution method; type: functional
Summary of the method: (§3)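 MIC by microdilution against the fungal strain, limited to compounds showing significant zones in the diffusion assay. Bavistin was used as the reference.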

Klebsiella pneumoniae = test: Antibacterial activity against Klebsiella pneumoniae incubated for 24 hrs by agar microdilution method; type: functional
Escherichia coli [8] = test: Antibacterial activity against Escherichia coli incubated for 24 hrs by agar microdilution method; type: functional
Fusarium oxysporum [9] = test: Antifungal activity against Fusarium oxysporum incubated for 48 to 72 hrs by agar microdilution method; type: functional; summary of the method: as §3
Fusarium oxysporum [10] = test: Antifungal activity against Fusarium oxysporum at 50 ug/mL incubated for 3 days by agar well diffusion method; type: functional; conditions: 72 h, read-out: IZ; summary of the method: as §2
Urease = Urease (Canavalia ensiformis, UniProt P07374); test: Inhibition of jack bean urease assessed as reduction in ammonia production incubated at 30 degC for 15 mins by indophenol method
Sequence of Urease (P07374 whole entry): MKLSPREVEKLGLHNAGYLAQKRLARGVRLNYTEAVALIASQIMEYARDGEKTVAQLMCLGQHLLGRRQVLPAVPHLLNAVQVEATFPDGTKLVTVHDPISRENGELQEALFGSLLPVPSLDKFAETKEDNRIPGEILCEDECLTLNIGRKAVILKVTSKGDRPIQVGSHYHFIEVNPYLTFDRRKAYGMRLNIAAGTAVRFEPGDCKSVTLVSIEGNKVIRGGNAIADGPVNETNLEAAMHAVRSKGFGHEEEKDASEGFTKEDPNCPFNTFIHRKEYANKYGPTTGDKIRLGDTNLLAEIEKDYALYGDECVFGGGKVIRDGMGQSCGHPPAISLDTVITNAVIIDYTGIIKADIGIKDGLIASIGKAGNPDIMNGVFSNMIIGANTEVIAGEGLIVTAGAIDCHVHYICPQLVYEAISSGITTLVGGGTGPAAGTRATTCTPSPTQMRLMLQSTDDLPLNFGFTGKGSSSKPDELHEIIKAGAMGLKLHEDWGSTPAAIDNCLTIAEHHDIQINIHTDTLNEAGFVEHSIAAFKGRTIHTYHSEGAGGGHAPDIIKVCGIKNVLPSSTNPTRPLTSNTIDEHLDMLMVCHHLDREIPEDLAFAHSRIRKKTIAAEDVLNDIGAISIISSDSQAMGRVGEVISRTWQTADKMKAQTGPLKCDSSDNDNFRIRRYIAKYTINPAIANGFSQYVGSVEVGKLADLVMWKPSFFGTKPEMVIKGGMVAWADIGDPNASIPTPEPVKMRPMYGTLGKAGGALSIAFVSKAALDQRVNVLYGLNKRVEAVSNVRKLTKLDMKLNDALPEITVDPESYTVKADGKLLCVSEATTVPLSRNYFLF
Summary of the method: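 Inhibition of jack bean urease, with thiourea as the reference standard. IC50 values are the average of triplicate runs.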

Staphylococcus [11] = test: Antibacterial activity against Coagulase positive Staphylococcus at 50 ug/mL incubated for 24 hrs by agar well diffusion method; type: functional; conditions: read-out: IZ; summary of the method: as §1
Staphylococcus [12] = test: Antibacterial activity against Coagulase positive Staphylococcus incubated for 24 hrs by agar microdilution method; type: functional
Aspergillus niger [13] = test: Antifungal activity against Aspergillus niger incubated for 48 to 72 hrs by agar microdilution method; type: functional; summary of the method: as §3
[14] = Antiglycation activity using bovine serum albumin incubated at 37 degC for 7 days by spectrofluorimetry; type: physicochemical
Summary of the method: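 Glycation of bovine serum albumin, with rutin as the reference standard. IC50 values are averages of triplicate runs.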

Aspergillus flavus [15] = test: Antifungal activity against Aspergillus flavus incubated for 48 to 72 hrs by agar microdilution method; type: functional; summary of the method: as §3
Xanthomonas oryzae [16] = test: Antibacterial activity against Xanthomonas oryzae incubated for 24 hrs by agar microdilution method; type: functional

Compound	zone of inhibition at 50 µg/mL (Escherichia coli [1])	IC50 [2]	zone of inhibition at 50 µg/mL (Fusarium verticillioides [3])	zone of inhibition at 50 µg/mL (Aspergillus flavus [4])	zone of inhibition at 50 µg/mL (Aspergillus niger [5])	zone of inhibition at 50 µg/mL (Xanthomonas oryzae [6])	MIC (Fusarium verticillioides [7])	MIC (Klebsiella pneumoniae)	MIC (Escherichia coli [8])	MIC (Fusarium oxysporum [9])	zone of inhibition at 50 µg/mL (Fusarium oxysporum [10])	IC50 (Urease)	zone of inhibition at 50 µg/mL (Staphylococcus [11])	MIC (Staphylococcus [12])	MIC (Aspergillus niger [13])	IC50 [14]	MIC (Aspergillus flavus [15])	MIC (Xanthomonas oryzae [16])
CC(C)[C@H](NC(=O)CNC(=O)[C@H](Cc1ccccc1)NC(=O)CNC(=O)Nc1ccccc1F)C(=O)N1CCC[C@H]1C(=O)N1CCN(c2nsc3ccccc23)CC1 ({NH(2-F-phenyl)-CO}-GFGVP-X1)	30 mm	110 µM	26 mm	28 mm	29 mm	28 mm	10 µg/mL (≈ 12.3 µM)	12.2 µg/mL (≈ 15 µM)	12.8 µg/mL (≈ 15.7 µM)	14 µg/mL (≈ 17.2 µM)	29 mm	41 µM	29 mm	12.2 µg/mL (≈ 15 µM)	14 µg/mL (≈ 17.2 µM)	53 µM	14.2 µg/mL (≈ 17.5 µM)	–
CC(C)[C@H](NC(=O)CNC(=O)Nc1ccccc1F)C(=O)NCC(=O)N[C@H](C(=O)N1CCC[C@H]1C(=O)N1CCN(c2nsc3ccccc23)CC1)C(C)C ({NH(2-F-phenyl)-CO}-GVGVP-X1)	25 mm	100 µM	26 mm	24 mm	25 mm	23 mm	15.5 µg/mL (≈ 20.2 µM)	17 µg/mL (≈ 22.2 µM)	15.8 µg/mL (≈ 20.6 µM)	16.8 µg/mL (≈ 21.9 µM)	22 mm	42 µM	25 mm	16.8 µg/mL (≈ 21.9 µM)	16.8 µg/mL (≈ 21.9 µM)	54 µM	17.8 µg/mL (≈ 23.2 µM)	–
COc1ccc(NC(=O)NCC(=O)N[C@@H](Cc2ccccc2)C(=O)NCC(=O)N[C@H](C(=O)N2CCC[C@H]2C(=O)N2CCN(c3nsc4ccccc34)CC2)C(C)C)cc1 ({NH(4-MeO-phenyl)-CO}-GFGVP-X1)	26 mm	38 µM	29 mm	28 mm	28 mm	23 mm	–	–	–	–	27 mm	17 µM	26 mm	–	–	19 µM	–	–
COc1ccc(NC(=O)NCC(=O)N[C@H](C(=O)NCC(=O)N[C@H](C(=O)N2CCC[C@H]2C(=O)N2CCN(c3nsc4ccccc34)CC2)C(C)C)C(C)C)cc1 ({NH(4-MeO-phenyl)-CO}-GVGVP-X1)	23 mm	34 µM	24 mm	26 mm	24 mm	22 mm	–	–	–	–	28 mm	21 µM	22 mm	–	–	21 µM	–	–
COc1ccc(NC(=S)NCC(=O)N[C@@H](Cc2ccccc2)C(=O)NCC(=O)N[C@H](C(=O)N2CCC[C@H]2C(=O)N2CCN(c3nsc4ccccc34)CC2)C(C)C)cc1 ({Thiocarbamoyl(4-MeOPh)}-GFGVP-X1)	28 mm	34 µM	31 mm	29 mm	30 mm	26 mm	–	–	–	–	29 mm	15 µM	28 mm	–	–	16 µM	–	–
COc1ccc(NC(=S)NCC(=O)N[C@H](C(=O)NCC(=O)N[C@H](C(=O)N2CCC[C@H]2C(=O)N2CCN(c3nsc4ccccc34)CC2)C(C)C)C(C)C)cc1 ({Thiocarbamoyl(4-MeOPh)}-GVGVP-X1)	24 mm	32 µM	26 mm	25 mm	24 mm	25 mm	–	–	–	–	26 mm	18 µM	24 mm	–	–	18 µM	–	–
CC(C)[C@H](NC(=O)CNC(=S)Nc1ccccc1F)C(=O)NCC(=O)N[C@H](C(=O)N1CCC[C@H]1C(=O)N1CCN(c2nsc3ccccc23)CC1)C(C)C ({Thiocarbamoyl(N-2-FPh)}-GVGVP-X1)	27 mm	92 µM	31 mm	29 mm	30 mm	24 mm	13 µg/mL (≈ 16.6 µM)	16 µg/mL (≈ 20.5 µM)	14.2 µg/mL (≈ 18.2 µM)	15.2 µg/mL (≈ 19.5 µM)	30 mm	40 µM	27 mm	15.5 µg/mL (≈ 19.8 µM)	15.2 µg/mL (≈ 19.5 µM)	50 µM	16.5 µg/mL (≈ 21.1 µM)	–
COc1ccccc1NC(=O)NCC(=O)N[C@@H](Cc1ccccc1)C(=O)NCC(=O)N[C@H](C(=O)N1CCC[C@H]1C(=O)N1CCN(c2nsc3ccccc23)CC1)C(C)C ({X3-CO}-GFGVP-X1)	23 mm	54 µM	26 mm	25 mm	24 mm	22 mm	–	–	–	–	23 mm	21 µM	23 mm	–	–	22 µM	–	–
COc1ccccc1NC(=O)NCC(=O)N[C@H](C(=O)NCC(=O)N[C@H](C(=O)N1CCC[C@H]1C(=O)N1CCN(c2nsc3ccccc23)CC1)C(C)C)C(C)C ({X3-CO}-GVGVP-X1)	19 mm	46 µM	23 mm	21 mm	23 mm	18 mm	–	–	–	–	21 mm	22 µM	19 mm	–	–	24 µM	–	–
CC(C)[C@H](NC(=O)CNC(=O)[C@H](Cc1ccccc1)NC(=O)CNC(=O)Nc1cccc(F)c1)C(=O)N1CCC[C@H]1C(=O)N1CCN(c2nsc3ccccc23)CC1 ({X6-CO}-GFGVP-X1)	28 mm	92 µM	31 mm	29 mm	30 mm	26 mm	–	–	–	–	29 mm	43 µM	29 mm	–	–	50 µM	–	–
CC(C)[C@H](NC(=O)CNC(=O)Nc1cccc(F)c1)C(=O)NCC(=O)N[C@H](C(=O)N1CCC[C@H]1C(=O)N1CCN(c2nsc3ccccc23)CC1)C(C)C ({X6-CO}-GVGVP-X1)	24 mm	88 µM	27 mm	25 mm	27 mm	22 mm	–	–	–	–	24 mm	44 µM	23 mm	–	–	52 µM	–	–
COC(=O)Nc1nc2ccccc2[nH]1 [CARBENDAZIM]	–	–	15 mm	13 mm	14 mm	–	20 µg/mL (≈ 105 µM)	–	–	24 µg/mL (≈ 126 µM)	13 mm	–	–	–	22 µg/mL (≈ 115 µM)	–	24 µg/mL (≈ 126 µM)	–
CN[C@@H]1[C@H](O[C@H]2[C@H](O[C@H]3[C@H](O)[C@@H](O)[C@H](N=C(N)N)[C@@H](O)[C@@H]3N=C(N)N)O[C@@H](C)[C@]2(O)C=O)O[C@@H](CO)[C@H](O)[C@H]1O [STREPTOMYCIN]	14 mm	–	–	–	–	11 mm	–	20 µg/mL (≈ 34.4 µM)	22 µg/mL (≈ 37.8 µM)	–	–	–	13 mm	21 µg/mL (≈ 36.1 µM)	–	–	–	18 µg
